Assay results gathered from unrelated publications.
Target: Delta-type opioid receptor (OPRD1, Homo sapiens, UniProt P41143)

Cc1cc(F)ccc1/N=N/C(=O)NCC1(N(C)C)CCCCC1 — Ki (cell-free assay): 12000 nM
Oc1ccc2c3c1O[C@H]1c4ncc(-c5ccccc5)cc4C[C@@]4(OCCCc5cccnc5)[C@@H](C2)N(CC2CC2)CC[C@]314 — Ki (ligand displacement, radioligand; cell membranes): 5.89 nM
CCCCC/C=C\C/C=C\C/C=C\C/C=C\CCCC(=O)O — Ki (ligand displacement, radioligand; cell membranes): 4800 nM
CCCO[C@@]12Cc3cc(-c4ccccc4)cnc3[C@@H]3Oc4c(O)ccc5c4[C@@]31CCN(CC1CC1)[C@@H]2C5 — Ki (ligand displacement, radioligand; cell membranes): 7.48 nM
C[C@@H](NC(=O)[C@@H](N)Cc1ccc(O)cc1)C(=O)NCC(=O)N[C@@H](Cc1ccccc1)C(=O)N(C)CCC[C@@]1(c2ccc(F)cc2)OCc2cc(C#N)ccc21 — Ki (cell-free assay): 57 nM
Cc1ccc(CNC(=O)CNC(=O)[C@@H]2Cc3ccccc3CN2C(=O)[C@@H](N)Cc2c(C)cc(O)cc2C)cc1 — Ki (ligand displacement, radioligand; cell membranes): 0.31 nM
C[N+]1(C)CCC(=C(c2ccccc2)c2ccccc2)CC1 — Ki (cell-free assay): 14000 nM
CCCCCCCCC[C@@H]1CC(=O)NCC(=O)N[C@H](Cc2ccc(O)cc2)C(=O)NCC(=O)N[C@@H](Cc2ccccc2)C(=O)O1 — Ki (ligand displacement, radioligand): 21000 nM
Cc1cc(O)cc(C)c1C[C@H](N)C(=O)N1Cc2ccccc2C[C@H]1C(=O)NCC(=O)NCc1ccc([N+](=O)[O-])cc1 — Ki (ligand displacement, radioligand; cell membranes): 0.39 nM
CCCC[C@@H](NC(=O)[C@@H](N)Cc1c(C)cc(O)cc1C)C(=O)NCC(=O)N[C@@H](Cc1ccc(F)cc1)C(=O)N(C)CCC[C@@]1(c2ccc(F)cc2)OCc2cc(C#N)ccc21 — Ki (cell-free assay): 0.8 nM
C[C@@H](NC(=O)[C@@H](N)Cc1ccc(O)cc1)C(=O)NCC(=O)N[C@H](CC(=O)NNC(=O)C[C@H](Cc1ccccc1)NC(=O)CNC(=O)[C@@H](C)NC(=O)[C@@H](N)Cc1ccc(O)cc1)Cc1ccccc1 — Ki (ligand displacement, radioligand): 0.72 nM
Cc1cc(O)cc(C)c1C[C@H](N)C(=O)N1Cc2ccccc2C[C@@H]1C(=O)NCC(=O)NCc1ccccc1 — Ki (ligand displacement, radioligand; cell membranes): 3.2 nM
CCCC[C@@H](NC(=O)[C@@H](N)Cc1ccc(O)cc1)C(=O)NCC(=O)N[C@@H](Cc1ccc(F)cc1)C(=O)N(C)CCC[C@@]1(c2ccc(F)cc2)OCc2cc(C#N)ccc21 — Ki (cell-free assay): 1.4 nM
